Test results taken from ChEMBL document CHEMBL1152689, “Synthesis, tautomerism, and antimicrobial, anti-HCV, anti-SSPE, antioxidant, and antitumor activities of arylazobenzosuberones” (Bioorg Med Chem, 2009).
pIC50: −log10 of the molar value. In brackets after ≈: the same amount, converted by molar mass. Activity calls are given as the source filed them. The calls are words filed in the database; no cut-off is given here.

How the values were obtained:
Hepatitis C virus = assay: Antiviral activity against HCV by cell based replicon assay; type: functional, Hepacivirus hominis
Method in brief: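 HCV replicon cells plated at 1×10^4 per well. Next day incubated at 37 °C with serially diluted compound in DMEM with 2% FBS and 0.5% DMSO. HCV RNA copy number measured by quantitative RT-PCR on total cellular RNA. Each point is the average of five replicates. Cytotoxicity measured by MTS in parallel.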

[1] = test system: Syncephalastrum racemosum; assay: Antimicrobial activity against Syncephalastrum racemosum at 1.25 ug/mL by agar diffusion method; type: functional; conditions: read-out: IZ
Staphylococcus aureus [2] = assay: Antimicrobial activity against Staphylococcus aureus at 2.5 ug/mL by agar diffusion method; type: functional; conditions: read-out: IZ
[3] = biological target: DNA topoisomerase 2-alpha (Mus musculus) (UniProt Q01320); assay: Inhibition of topoisomerase 2 from mouse P388 cells assessed as relaxation of pBR322 DNA by agarose gel electrophoresis relative to etoposide; type: cell-based
Method in brief: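 Topoisomerase II purified from P388 cells. One unit relaxes 0.125 µg supercoiled pBR322 DNA, incubated with or without inhibitor at 30 °C for 1 h in 50 mM Tris-HCl pH 8.0, 100 mM KCl, 10 mM MgCl2, 0.5 mM DTT, 1 mM ATP and 30 µg/ml BSA. Products run on 0.7% agarose in TBE, stained with ethidium bromide and imaged under UV.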

Bacillus subtilis [4] = assay: Antimicrobial activity against Bacillus subtilis by agar diffusion method; type: functional
Method in brief: (§1)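 Agar diffusion on plates against bacteria and fungi. MIC taken as the lowest concentration giving no visible growth on the plate.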

Aspergillus fumigatus [5] = assay: Antimicrobial activity against Aspergillus fumigatus at 2.5 ug/mL by agar diffusion method; type: functional; conditions: read-out: IZ
Penicillium italicum [6] = assay: Antimicrobial activity against Penicillium italicum at 2.5 ug/mL by agar diffusion method; type: functional; conditions: read-out: IZ
Candida albicans [7] = assay: Antimicrobial activity against Candida albicans at 2.5 ug/mL by agar diffusion method; type: functional; conditions: read-out: IZ
Escherichia coli [8] = assay: Antimicrobial activity against Escherichia coli at 2.5 ug/mL by agar diffusion method; type: functional; conditions: read-out: IZ
[9] = test system: Radical scavenging activity; assay: Antioxidant activity assessed as DPPH free radical scavenging activity by measuring reduction in DPPH absorbance by ELISA relative to untreated control; type: functional; design: concentration or dose not given beside the values
Method in brief: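 Test compounds dissolved in DMSO, ascorbic acid standard in water, both serially diluted. 10 µl sample added to 90 µl of 100 µM DPPH in methanol and kept in the dark at 37 °C for 30 min. Absorbance read at 515 nm. Blank is DMSO plus DPPH. % reduction = (A_B − A_A)/A_B × 100. Run in triplicate.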

[10] = Antioxidant activity assessed as inhibition of peroxynitrite-mediated 3-nitrotyrosine formation by HPLC; type: functional
Method in brief: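 Tyrosine and peroxynitrite, each 100 µM, reacted with compound at 0–300 µM in 100 mM phosphate buffer pH 7.4 at 37 °C for 15 min. Peroxynitrite made from acidified H2O2 plus KNO2, quenched with NaOH, and kept on ice no longer than 30 min before use.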

[11] = biological target: T1, DNA topoisomerase 1 (Homo sapiens) (UniProt P11387); assay: Inhibition of topoisomerase 1 relative to etoposide
T1 sequence (whole entry): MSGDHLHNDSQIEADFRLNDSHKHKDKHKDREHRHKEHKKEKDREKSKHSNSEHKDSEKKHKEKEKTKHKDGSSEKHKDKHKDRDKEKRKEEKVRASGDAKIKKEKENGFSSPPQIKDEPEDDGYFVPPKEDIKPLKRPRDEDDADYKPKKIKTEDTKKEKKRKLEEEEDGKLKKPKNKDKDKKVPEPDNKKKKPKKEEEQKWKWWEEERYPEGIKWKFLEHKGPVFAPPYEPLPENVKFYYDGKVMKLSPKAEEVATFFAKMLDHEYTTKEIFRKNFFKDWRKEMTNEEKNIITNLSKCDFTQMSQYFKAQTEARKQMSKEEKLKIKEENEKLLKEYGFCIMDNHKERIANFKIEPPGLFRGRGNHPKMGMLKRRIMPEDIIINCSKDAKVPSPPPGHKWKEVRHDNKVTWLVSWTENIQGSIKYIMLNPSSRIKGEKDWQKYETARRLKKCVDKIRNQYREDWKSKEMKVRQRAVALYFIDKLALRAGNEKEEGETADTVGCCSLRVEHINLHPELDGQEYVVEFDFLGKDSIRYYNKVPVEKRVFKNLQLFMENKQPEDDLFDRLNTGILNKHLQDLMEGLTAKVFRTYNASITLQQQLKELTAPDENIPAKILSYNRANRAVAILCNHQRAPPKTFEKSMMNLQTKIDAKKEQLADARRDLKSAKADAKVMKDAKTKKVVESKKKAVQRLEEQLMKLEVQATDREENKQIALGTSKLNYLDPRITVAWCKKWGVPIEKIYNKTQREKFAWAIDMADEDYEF

[12] = test system: Syncephalastrum racemosum; assay: Antimicrobial activity against Syncephalastrum racemosum by agar diffusion method; type: functional; method in brief: as §1
Candida albicans [13] = assay: Antimicrobial activity against Candida albicans at 5 ug/mL by agar diffusion method; type: functional; conditions: read-out: IZ
Candida albicans [14] = assay: Antimicrobial activity against Candida albicans at 1.25 ug/mL by agar diffusion method; type: functional; conditions: read-out: IZ
Aspergillus fumigatus [15] = assay: Antimicrobial activity against Aspergillus fumigatus by agar diffusion method; type: functional; method in brief: as §1
Penicillium italicum [16] = assay: Antimicrobial activity against Penicillium italicum at 5 ug/mL by agar diffusion method; type: functional; conditions: read-out: IZ
Pseudomonas aeruginosa [17] = assay: Antimicrobial activity against Pseudomonas aeruginosa at 5 ug/mL by agar diffusion method; type: functional; conditions: read-out: IZ
Candida albicans [18] = assay: Antimicrobial activity against Candida albicans by agar diffusion method; type: functional; method in brief: as §1
Measles morbillivirus = assay: Antiviral activity against Measles virus infected in intracranially dosed hamster assessed as inhibition of subacute sclerosing panencephalitis; type: functional
Method in brief: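 Hamsters under ether anesthesia injected intracranially, into the subarachnoid space at 2 mm depth, at 5, 10 and 20 mg/kg/day for 10 days. Four animals per group sacrificed on days 1–20. Brains homogenized in PBS and centrifuged, supernatant deproteinized with ethanol, then MIC in brain tissue determined by HPLC and bioassay.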

Staphylococcus aureus [19] = assay: Antimicrobial activity against Staphylococcus aureus by agar diffusion method; type: functional; method in brief: as §1
Pseudomonas aeruginosa [20] = assay: Antimicrobial activity against Pseudomonas aeruginosa at 2.5 ug/mL by agar diffusion method; type: functional; conditions: read-out: IZ
[21] = test system: Syncephalastrum racemosum; assay: Antimicrobial activity against Syncephalastrum racemosum at 2.5 ug/mL by agar diffusion method; type: functional; conditions: read-out: IZ
Aspergillus fumigatus [22] = assay: Antimicrobial activity against Aspergillus fumigatus at 5 ug/mL by agar diffusion method; type: functional; conditions: read-out: IZ
Bacillus subtilis [23] = assay: Antimicrobial activity against Bacillus subtilis at 5 ug/mL by agar diffusion method; type: functional; conditions: read-out: IZ
Penicillium italicum [24] = assay: Antimicrobial activity against Penicillium italicum by agar diffusion method; type: functional; method in brief: as §1
MC-38 = assay: Antitumor activity against mouse Colon 38 cells implanted in iv dosed C57BL/6 mouse administered as single dose; type: functional, organism-based
Method in brief: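 Female C57BL/6 mice, 6 weeks old, given about 30 mg Colon 38 tumor tissue s.c. in the flank. Randomized into groups of n = 5 when tumors reached about 300 mm3 (day 1). Compound in 5% glucose given as a single iv tail-vein dose on day 1; controls received 5% glucose. Tumor volume = (length × width²)/2 and body weight tracked.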

Staphylococcus aureus [25] = assay: Antimicrobial activity against Staphylococcus aureus at 5 ug/mL by agar diffusion method; type: functional; conditions: read-out: IZ
Bacillus subtilis [26] = assay: Antimicrobial activity against Bacillus subtilis at 1.25 ug/mL by agar diffusion method; type: functional; conditions: read-out: IZ
Staphylococcus aureus [27] = assay: Antimicrobial activity against Staphylococcus aureus at 1.25 ug/mL by agar diffusion method; type: functional; conditions: read-out: IZ
Penicillium italicum [28] = assay: Antimicrobial activity against Penicillium italicum at 1.25 ug/mL by agar diffusion method; type: functional; conditions: read-out: IZ
Bacillus subtilis [29] = assay: Antimicrobial activity against Bacillus subtilis at 2.5 ug/mL by agar diffusion method; type: functional; conditions: read-out: IZ
Escherichia coli [30] = assay: Antimicrobial activity against Escherichia coli at 1.25 ug/mL by agar diffusion method; type: functional; conditions: read-out: IZ
[31] = test system: Syncephalastrum racemosum; assay: Antimicrobial activity against Syncephalastrum racemosum at 5 ug/mL by agar diffusion method; type: functional; conditions: read-out: IZ
Escherichia coli [32] = assay: Antimicrobial activity against Escherichia coli at 5 ug/mL by agar diffusion method; type: functional; conditions: read-out: IZ
Aspergillus fumigatus [33] = assay: Antimicrobial activity against Aspergillus fumigatus at 1.25 ug/mL by agar diffusion method; type: functional; conditions: read-out: IZ
Pseudomonas aeruginosa [34] = assay: Antimicrobial activity against Pseudomonas aeruginosa at 1.25 ug/mL by agar diffusion method; type: functional; conditions: read-out: IZ

Sequence of DNA topoisomerase 2-alpha (Mus musculus) (Q01320 whole entry): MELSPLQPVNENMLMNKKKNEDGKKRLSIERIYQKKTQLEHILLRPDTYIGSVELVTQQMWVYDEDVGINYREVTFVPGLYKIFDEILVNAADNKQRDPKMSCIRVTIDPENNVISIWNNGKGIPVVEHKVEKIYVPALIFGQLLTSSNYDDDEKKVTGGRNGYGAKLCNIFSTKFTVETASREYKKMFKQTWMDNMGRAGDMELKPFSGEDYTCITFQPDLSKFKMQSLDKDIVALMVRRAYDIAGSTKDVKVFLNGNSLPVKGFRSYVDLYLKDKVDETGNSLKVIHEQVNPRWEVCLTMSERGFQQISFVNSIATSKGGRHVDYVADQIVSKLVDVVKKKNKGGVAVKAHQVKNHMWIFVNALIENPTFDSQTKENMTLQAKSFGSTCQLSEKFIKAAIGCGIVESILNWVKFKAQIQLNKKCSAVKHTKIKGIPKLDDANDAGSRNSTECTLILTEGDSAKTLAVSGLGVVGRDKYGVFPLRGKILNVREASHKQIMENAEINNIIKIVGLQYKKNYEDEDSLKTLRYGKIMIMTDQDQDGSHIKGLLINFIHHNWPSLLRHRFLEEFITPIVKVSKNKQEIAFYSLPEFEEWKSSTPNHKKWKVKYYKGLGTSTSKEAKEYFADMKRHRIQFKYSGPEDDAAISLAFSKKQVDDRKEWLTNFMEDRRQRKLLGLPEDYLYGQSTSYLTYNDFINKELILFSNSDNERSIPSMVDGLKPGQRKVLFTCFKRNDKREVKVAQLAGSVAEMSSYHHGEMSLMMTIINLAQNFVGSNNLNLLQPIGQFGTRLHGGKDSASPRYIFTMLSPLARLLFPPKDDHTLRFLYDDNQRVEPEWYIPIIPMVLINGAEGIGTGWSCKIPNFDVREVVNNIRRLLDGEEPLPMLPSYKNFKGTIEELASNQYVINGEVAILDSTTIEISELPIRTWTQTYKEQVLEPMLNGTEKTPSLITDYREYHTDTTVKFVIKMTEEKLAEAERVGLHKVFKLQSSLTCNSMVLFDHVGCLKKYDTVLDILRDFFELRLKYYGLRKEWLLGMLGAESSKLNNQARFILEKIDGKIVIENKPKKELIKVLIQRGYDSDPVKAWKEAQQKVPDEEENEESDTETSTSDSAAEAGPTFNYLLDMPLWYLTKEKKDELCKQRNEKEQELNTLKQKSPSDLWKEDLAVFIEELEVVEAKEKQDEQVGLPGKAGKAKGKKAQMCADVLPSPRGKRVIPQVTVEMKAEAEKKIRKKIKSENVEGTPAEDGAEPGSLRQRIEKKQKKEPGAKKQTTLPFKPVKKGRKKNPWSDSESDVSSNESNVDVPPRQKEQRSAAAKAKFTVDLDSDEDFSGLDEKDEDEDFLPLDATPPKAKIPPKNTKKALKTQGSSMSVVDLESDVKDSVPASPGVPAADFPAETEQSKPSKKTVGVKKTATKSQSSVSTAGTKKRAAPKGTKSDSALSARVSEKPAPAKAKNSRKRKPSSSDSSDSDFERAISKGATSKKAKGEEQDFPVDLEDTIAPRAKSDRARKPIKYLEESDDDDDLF

## CC(=O)c1ccc(N/N=C2\CCCc3ccccc3C2=O)cc1
Hepatitis C virus
  MIC: 1.09 µg/mL (≈ 3.56 µM)
[1]
  zone of inhibition at 1.25 µg/mL: 6 mm
Staphylococcus aureus [2]
  zone of inhibition at 2.5 µg/mL: 8 mm
[3]
  Ratio: 4.33
Bacillus subtilis [4]
  MIC: 0.313 µg/mL (≈ 1.02 µM)
Aspergillus fumigatus [5]
  zone of inhibition at 2.5 µg/mL: 11 mm
Penicillium italicum [6]
  zone of inhibition at 2.5 µg/mL: 6 mm
Candida albicans [7]
  zone of inhibition at 2.5 µg/mL: 7 mm
Escherichia coli [8]
  zone of inhibition at 2.5 µg/mL: 0 mm
[9]
  Activity: 81%
[10]
  pIC50: 4.25
[11]
  Ratio: 4.3
[12]
  MIC: 0.313 µg/mL (≈ 1.02 µM)
Candida albicans [13]
  zone of inhibition at 5 µg/mL: 10 mm
Candida albicans [14]
  zone of inhibition at 1.25 µg/mL: 3 mm
Aspergillus fumigatus [15]
  MIC: 0.625 µg/mL (≈ 2.04 µM)
Penicillium italicum [16]
  zone of inhibition at 5 µg/mL: 17 mm
Pseudomonas aeruginosa [17]
  zone of inhibition at 5 µg/mL: 0 mm
Candida albicans [18]
  MIC: 1.25 µg/mL (≈ 4.08 µM)
Measles morbillivirus
  MIC: 6.12 µg/mL (≈ 20 µM)
Staphylococcus aureus [19]
  MIC: 0.625 µg/mL (≈ 2.04 µM)
Pseudomonas aeruginosa [20]
  zone of inhibition at 2.5 µg/mL: 0 mm
[21]
  zone of inhibition at 2.5 µg/mL: 9 mm
Aspergillus fumigatus [22]
  zone of inhibition at 5 µg/mL: 20 mm
Bacillus subtilis [23]
  zone of inhibition at 5 µg/mL: 16 mm
Penicillium italicum [24]
  MIC: 1.25 µg/mL (≈ 4.08 µM)
MC-38
  Activity: Active
Staphylococcus aureus [25]
  zone of inhibition at 5 µg/mL: 15 mm
Bacillus subtilis [26]
  zone of inhibition at 1.25 µg/mL: 7 mm
Staphylococcus aureus [27]
  zone of inhibition at 1.25 µg/mL: 5 mm
Penicillium italicum [28]
  zone of inhibition at 1.25 µg/mL: 4 mm
Bacillus subtilis [29]
  zone of inhibition at 2.5 µg/mL: 10 mm
Escherichia coli [30]
  zone of inhibition at 1.25 µg/mL: 0 mm
[31]
  zone of inhibition at 5 µg/mL: 16 mm
Escherichia coli [32]
  zone of inhibition at 5 µg/mL: 12 mm
Aspergillus fumigatus [33]
  zone of inhibition at 1.25 µg/mL: 6 mm
Pseudomonas aeruginosa [34]
  zone of inhibition at 1.25 µg/mL: 0 mm
